Experimental data: ChEMBL document CHEMBL5678806, “NMS-P937, an orally available, specific small-molecule polo-like kinase 1 inhibitor with antitumor activity in solid and hematologic malignancies” (Mol Cancer Ther, 2012)
Calls of active or inactive are those of the source. The calls are words filed in the database; no cut-off is given here.

Key:
[1] = target: Eukaryotic elongation factor 2 kinase (Homo sapiens, UniProt O00418); assay: Inhibition of EEF2K (unknown origin) in presence of [gamma-33P]ATP
[2] = target: T1, Tyrosine-protein kinase SYK (Homo sapiens, UniProt P43405); assay: Inhibition of SYK (unknown origin) in presence of [gamma-33P]ATP
[3] = target: Tyrosine-protein kinase ZAP-70 (Homo sapiens, UniProt P43403); assay: Inhibition of ZAP70 (unknown origin) in presence of [gamma-33P]ATP
[4] = target: Tyrosine-protein kinase BTK (Homo sapiens) (UniProt Q06187); assay: Inhibition of N-terminal His6-tagged recombinant full-length human BTK expressed in baculovirus infected Sf21 cells assessed as residual activity at 0.1 uM relative to control
[5] = target: Dual specificity protein kinase CLK2 (Homo sapiens) (UniProt P49760); assay: Inhibition of N-terminal GST-tagged recombinant human CLK2 (138 to end residues) expressed in baculovirus infected Sf21 cells assessed as residual activity at 0.1 uM relative to control
[6] = target: Serine/threonine-protein kinase Nek11 (Homo sapiens) (UniProt Q8NG66); assay: Inhibition of 6His-tagged recombinant human full-length NEK11 expressed in baculovirus infected Sf21 cells assessed as residual activity at 0.1 uM relative to control
[7] = target: T1, Tyrosine-protein kinase SYK; assay: Inhibition of N-terminal His6-tagged recombinant full-length human Syk expressed in baculovirus infected Sf21 cells assessed as residual activity at 0.1 uM relative to control
Activated CDC42 kinase 1 = Activated CDC42 kinase 1 (Homo sapiens, UniProt Q07912); assay: Inhibition of N-terminal GST-tagged recombinant human ACK1 (1 to 389 residues) expressed in baculovirus infected Sf21 cells assessed as residual activity at 1 uM relative to control
[8] = target: ALK tyrosine kinase receptor (Homo sapiens) (UniProt Q9UM73); assay: Inhibition of N-terminal His6-tagged recombinant human ALK (1058 to end residues) expressed in baculovirus infected Sf21 cells assessed as residual activity at 1 uM relative to control
[9] = target: Ephrin type-B receptor 3 (Homo sapiens) (UniProt P54753); assay: Inhibition of N-terminal His6-tagged recombinant human EphB3 (599 to 920 residues) expressed in baculovirus infected Sf21 cells assessed as residual activity at 1 uM relative to control
[10] = target: cAMP-dependent protein kinase (PKA) (Homo sapiens) (UniProt P22694+P17612+P22612); assay: Inhibition of recombinant human full-length PKA expressed in E.coli BL21 (DE3) pLysS cells assessed as residual activity at 1 uM relative to control
[11] = target: Ribosomal protein S6 kinase alpha-3 (Homo sapiens) (UniProt P51812); assay: Inhibition of N-terminal His6 tagged recombinant human full-length Rsk2 expressed in baculovirus infected Sf21 cells assessed as residual activity at 1 uM relative to control
SH-SY5Y = assay: Antiproliferative activity against human SH-SY5Y cells assessed as inhibition of cell growth incubated for 72 hrs by cell-titer glo assay; format: functional, cell-based
SK-BR-3 = assay: Antiproliferative activity against human SK-BR-3 cells assessed as inhibition of cell growth incubated for 72 hrs by cell-titer glo assay; format: functional, cell-based; details: SK-BR-3, 72 h
MDA-MB-453 = assay: Antiproliferative activity against human MDA-MB-453 cells assessed as inhibition of cell growth incubated for 72 hrs by cell-titer glo assay; format: functional, cell-based; details: MDA-MB-453, 72 h
Outline: (§1)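 Cells seeded at 10,000–30,000/cm² (adherent) or 100,000/mL (nonadherent) in medium with 10% fetal calf serum; after 24 h, treated in duplicate with serial dilutions for 72 h. Viable cell number read by CellTiter-Glo luminescence; IC50 from sigmoidal fit; at least two independent experiments.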

HCC1419 = assay: Antiproliferative activity against human HCC1419 cells assessed as inhibition of cell growth incubated for 72 hrs by cell-titer glo assay; format: functional, cell-based; details: HCC1419, 72 h; outline: as §1
SW-620 = assay: Antiproliferative activity against human SW620 cells assessed as inhibition of cell growth incubated for 72 hrs by cell-titer glo assay; format: functional, cell-based; details: SW-620, 72 h
TK-10 = assay: Antiproliferative activity against human TK-10 cells assessed as inhibition of cell growth incubated for 72 hrs by cell-titer glo assay; format: functional, cell-based; details: TK-10, 72 h
NCI-H322M = assay: Antiproliferative activity against human NCI-H322M cells assessed as inhibition of cell growth incubated for 72 hrs by cell-titer glo assay; format: functional, cell-based
Outline: (§2)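 Cells from ATCC or ECACC, kept in supplier-recommended medium with 1% penicillin-streptomycin at 37°C, 5% CO₂. Seeded at 10,000–30,000/cm² (adherent) or 100,000/mL (nonadherent) in medium with 10% fetal calf serum. Dosed after 24 h in duplicate with serial dilutions. Viable cells read by CellTiter-Glo 72 h later. IC50 from sigmoidal fit. At least two independent experiments.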

NCI-H838 = assay: Antiproliferative activity against human NCI-H838 cells assessed as inhibition of cell growth incubated for 72 hrs by cell-titer glo assay; format: functional, cell-based; details: NCI-H838, 72 h; outline: as §2
SK-MEL-28 = assay: Antiproliferative activity against human SK-MEL-28 cells assessed as inhibition of cell growth incubated for 72 hrs by cell-titer glo assay; format: functional, cell-based; details: SK-MEL-28, 72 h
CCRF-CEM = assay: Antiproliferative activity against human CCRF-CEM cells assessed as inhibition of cell growth incubated for 72 hrs by cell-titer glo assay; format: functional, cell-based
Outline: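 Cells seeded 10,000–30,000/cm² (adherent) or 100,000/mL (suspension) in medium with 10% fetal calf serum; after 24 h treated in duplicate with serial dilutions for 72 h. Viable cells read by CellTiter-Glo luminescence; IC50 from sigmoidal fit; at least two independent experiments.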

RS4-11 = assay: Antiproliferative activity against human RS4-11 cells assessed as inhibition of cell growth incubated for 72 hrs by cell-titer glo assay; format: functional, cell-based; details: RS4-11, 72 h; outline: as §2
KMS-11 = assay: Antiproliferative activity against human KMS-11 cells assessed as inhibition of cell growth incubated for 72 hrs by cell-titer glo assay; format: functional, cell-based; details: KMS-11, 72 h; outline: as §1
[12] = Volume of distribution at steady state in nu/nu mouse at 10 mg/kg, iv by LC-MS analysis; format: ADME, organism-based; details: in vivo, read-out: Vdss
[13] = Volume of distribution at steady state in Beagle dog at 5 mg/kg, iv by LC-MS analysis; format: ADME, organism-based, Canis lupus familiaris; details: in vivo, read-out: Vdss
[14] = Oral bioavailability in Sprague-Dawley rat at 10 mg/kg by LC-MS analysis; format: ADME, organism-based; details: in vivo
[15] = Oral bioavailability in male cynomolgus monkey at 5 mg/kg by LC-MS analysis; format: ADME, organism-based, Macaca fascicularis; details: in vivo
NHDF = assay: Induction of mitosis in human NHDF cells at 0.0001 to 100 uM incubated for >= 24 hrs followed by compound washout by cell titer glow assay; format: toxicity, cell-based; details: dose 0.0001-100 µM
COLO 205 = assay: Antitumor activity against human COLO 205 cells xenografted in nu/nu mouse assessed as tumor growth inhibition at 60 mg/kg, po administered for 10 days; format: functional, organism-based; details: time 10.0 day

Chain of Eukaryotic elongation factor 2 kinase (O00418 whole entry): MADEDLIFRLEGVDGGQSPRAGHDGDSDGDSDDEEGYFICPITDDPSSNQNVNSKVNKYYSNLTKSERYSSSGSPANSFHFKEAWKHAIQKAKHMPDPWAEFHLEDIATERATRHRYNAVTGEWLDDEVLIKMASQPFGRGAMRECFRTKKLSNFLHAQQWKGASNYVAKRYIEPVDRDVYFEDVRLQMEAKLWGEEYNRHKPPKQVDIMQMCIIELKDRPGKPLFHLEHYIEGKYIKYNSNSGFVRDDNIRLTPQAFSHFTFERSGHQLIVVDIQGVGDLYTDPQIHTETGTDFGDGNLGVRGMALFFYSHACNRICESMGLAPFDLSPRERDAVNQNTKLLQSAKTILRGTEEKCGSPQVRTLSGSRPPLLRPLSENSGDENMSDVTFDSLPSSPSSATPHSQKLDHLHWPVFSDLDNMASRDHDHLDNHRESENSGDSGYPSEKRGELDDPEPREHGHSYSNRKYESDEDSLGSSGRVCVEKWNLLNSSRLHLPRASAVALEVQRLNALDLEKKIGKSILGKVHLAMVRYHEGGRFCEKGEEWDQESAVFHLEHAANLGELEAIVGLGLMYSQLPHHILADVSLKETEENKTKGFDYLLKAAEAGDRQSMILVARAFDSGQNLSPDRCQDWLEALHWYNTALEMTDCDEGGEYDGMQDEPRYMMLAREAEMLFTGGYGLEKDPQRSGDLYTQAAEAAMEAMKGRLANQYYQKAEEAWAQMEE
Chain of Tyrosine-protein kinase BTK (Homo sapiens) (Q06187 whole entry): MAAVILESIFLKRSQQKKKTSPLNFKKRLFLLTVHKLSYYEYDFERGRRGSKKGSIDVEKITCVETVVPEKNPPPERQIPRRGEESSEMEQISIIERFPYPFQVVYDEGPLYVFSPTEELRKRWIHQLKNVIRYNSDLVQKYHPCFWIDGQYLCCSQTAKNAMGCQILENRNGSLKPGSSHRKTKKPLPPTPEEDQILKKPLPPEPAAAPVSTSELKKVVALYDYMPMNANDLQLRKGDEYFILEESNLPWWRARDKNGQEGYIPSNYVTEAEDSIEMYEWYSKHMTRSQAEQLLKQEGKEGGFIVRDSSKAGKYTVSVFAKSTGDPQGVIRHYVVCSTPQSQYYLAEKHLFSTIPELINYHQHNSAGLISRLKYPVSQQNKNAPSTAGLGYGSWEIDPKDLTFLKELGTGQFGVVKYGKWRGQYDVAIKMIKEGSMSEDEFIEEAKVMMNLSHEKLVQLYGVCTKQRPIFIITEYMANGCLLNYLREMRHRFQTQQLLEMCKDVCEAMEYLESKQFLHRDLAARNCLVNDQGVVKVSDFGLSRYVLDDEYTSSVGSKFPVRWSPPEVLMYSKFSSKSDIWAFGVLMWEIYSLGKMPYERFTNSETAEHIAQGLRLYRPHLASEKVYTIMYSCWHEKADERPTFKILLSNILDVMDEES
Chain of Tyrosine-protein kinase ZAP-70 (P43403 whole entry): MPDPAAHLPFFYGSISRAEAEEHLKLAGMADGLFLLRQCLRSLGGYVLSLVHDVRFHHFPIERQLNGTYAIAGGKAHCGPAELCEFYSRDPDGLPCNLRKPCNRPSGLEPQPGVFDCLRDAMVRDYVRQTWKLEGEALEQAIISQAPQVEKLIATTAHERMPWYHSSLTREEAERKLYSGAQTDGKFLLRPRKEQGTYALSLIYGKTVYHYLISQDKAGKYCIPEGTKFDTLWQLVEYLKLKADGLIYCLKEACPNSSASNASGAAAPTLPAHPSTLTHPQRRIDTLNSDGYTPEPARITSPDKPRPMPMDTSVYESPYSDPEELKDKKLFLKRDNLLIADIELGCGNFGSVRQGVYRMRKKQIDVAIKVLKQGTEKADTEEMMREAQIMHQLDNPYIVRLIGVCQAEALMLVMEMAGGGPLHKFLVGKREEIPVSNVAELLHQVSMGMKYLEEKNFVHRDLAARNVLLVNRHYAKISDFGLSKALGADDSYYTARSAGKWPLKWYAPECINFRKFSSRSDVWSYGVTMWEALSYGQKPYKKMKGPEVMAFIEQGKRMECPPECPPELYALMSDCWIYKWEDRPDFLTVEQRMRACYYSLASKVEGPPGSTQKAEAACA
Chain of Ribosomal protein S6 kinase alpha-3 (Homo sapiens) (P51812 whole entry): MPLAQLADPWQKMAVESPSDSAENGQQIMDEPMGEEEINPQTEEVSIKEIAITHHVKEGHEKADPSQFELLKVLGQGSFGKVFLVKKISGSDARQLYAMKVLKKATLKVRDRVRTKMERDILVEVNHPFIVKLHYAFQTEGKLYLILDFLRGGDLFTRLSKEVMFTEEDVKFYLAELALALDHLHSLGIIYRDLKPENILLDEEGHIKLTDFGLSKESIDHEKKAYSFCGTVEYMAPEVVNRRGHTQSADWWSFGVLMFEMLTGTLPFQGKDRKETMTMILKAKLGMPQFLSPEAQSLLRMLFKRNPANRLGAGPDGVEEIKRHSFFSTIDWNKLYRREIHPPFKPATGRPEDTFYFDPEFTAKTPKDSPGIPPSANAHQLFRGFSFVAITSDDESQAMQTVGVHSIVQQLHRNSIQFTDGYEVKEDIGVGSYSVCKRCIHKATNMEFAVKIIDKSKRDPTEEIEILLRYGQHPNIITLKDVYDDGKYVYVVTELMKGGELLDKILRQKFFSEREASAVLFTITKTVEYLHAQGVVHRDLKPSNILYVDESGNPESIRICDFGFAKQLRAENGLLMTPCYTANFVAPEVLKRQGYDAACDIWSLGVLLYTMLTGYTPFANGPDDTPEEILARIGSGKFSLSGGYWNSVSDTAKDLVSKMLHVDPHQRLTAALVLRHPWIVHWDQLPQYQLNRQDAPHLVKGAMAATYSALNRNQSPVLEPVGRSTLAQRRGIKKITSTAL
Chain of Serine/threonine-protein kinase Nek11 (Homo sapiens) (Q8NG66 whole entry): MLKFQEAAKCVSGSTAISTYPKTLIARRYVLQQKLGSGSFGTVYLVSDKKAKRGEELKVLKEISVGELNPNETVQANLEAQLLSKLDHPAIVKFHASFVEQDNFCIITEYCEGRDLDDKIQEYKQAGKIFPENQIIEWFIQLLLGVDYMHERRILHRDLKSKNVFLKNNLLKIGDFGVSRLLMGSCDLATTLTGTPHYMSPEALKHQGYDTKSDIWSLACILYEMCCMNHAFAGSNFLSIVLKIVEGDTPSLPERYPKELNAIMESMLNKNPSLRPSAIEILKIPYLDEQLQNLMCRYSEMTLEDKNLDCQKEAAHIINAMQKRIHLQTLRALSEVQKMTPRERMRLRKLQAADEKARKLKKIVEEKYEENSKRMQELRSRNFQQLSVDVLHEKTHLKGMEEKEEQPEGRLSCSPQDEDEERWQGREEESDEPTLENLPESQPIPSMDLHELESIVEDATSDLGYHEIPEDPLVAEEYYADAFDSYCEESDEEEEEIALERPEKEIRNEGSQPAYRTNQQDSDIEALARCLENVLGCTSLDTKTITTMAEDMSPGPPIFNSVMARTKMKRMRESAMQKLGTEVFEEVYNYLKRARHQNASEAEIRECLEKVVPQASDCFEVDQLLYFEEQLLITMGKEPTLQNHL
Chain of Ephrin type-B receptor 3 (Homo sapiens) (P54753 whole entry, the tested form may be a part): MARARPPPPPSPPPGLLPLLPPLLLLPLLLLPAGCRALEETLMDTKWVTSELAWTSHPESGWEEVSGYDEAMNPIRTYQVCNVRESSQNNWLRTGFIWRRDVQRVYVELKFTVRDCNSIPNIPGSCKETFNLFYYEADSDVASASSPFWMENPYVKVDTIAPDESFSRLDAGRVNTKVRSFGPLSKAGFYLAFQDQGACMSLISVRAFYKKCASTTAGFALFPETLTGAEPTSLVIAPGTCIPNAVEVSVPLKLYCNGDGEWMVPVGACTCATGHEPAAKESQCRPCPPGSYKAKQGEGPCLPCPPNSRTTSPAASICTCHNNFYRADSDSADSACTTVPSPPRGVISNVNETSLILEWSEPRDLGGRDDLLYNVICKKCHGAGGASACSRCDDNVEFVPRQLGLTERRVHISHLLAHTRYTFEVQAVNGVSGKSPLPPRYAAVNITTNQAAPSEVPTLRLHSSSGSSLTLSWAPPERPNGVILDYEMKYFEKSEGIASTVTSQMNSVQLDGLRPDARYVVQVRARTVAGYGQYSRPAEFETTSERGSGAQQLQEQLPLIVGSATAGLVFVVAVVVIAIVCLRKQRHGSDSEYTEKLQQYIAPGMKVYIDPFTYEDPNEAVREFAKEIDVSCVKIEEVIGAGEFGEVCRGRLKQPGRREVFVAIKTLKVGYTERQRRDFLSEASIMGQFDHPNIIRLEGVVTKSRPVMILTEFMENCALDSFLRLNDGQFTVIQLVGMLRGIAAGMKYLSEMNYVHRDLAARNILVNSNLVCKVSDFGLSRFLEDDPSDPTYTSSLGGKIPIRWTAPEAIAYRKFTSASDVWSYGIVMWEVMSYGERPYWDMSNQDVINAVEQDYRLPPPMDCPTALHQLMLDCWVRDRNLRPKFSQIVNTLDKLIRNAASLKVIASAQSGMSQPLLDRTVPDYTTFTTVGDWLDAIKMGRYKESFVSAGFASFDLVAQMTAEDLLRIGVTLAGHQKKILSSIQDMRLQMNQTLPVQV
Chain of Dual specificity protein kinase CLK2 (Homo sapiens) (P49760 whole entry, looked up): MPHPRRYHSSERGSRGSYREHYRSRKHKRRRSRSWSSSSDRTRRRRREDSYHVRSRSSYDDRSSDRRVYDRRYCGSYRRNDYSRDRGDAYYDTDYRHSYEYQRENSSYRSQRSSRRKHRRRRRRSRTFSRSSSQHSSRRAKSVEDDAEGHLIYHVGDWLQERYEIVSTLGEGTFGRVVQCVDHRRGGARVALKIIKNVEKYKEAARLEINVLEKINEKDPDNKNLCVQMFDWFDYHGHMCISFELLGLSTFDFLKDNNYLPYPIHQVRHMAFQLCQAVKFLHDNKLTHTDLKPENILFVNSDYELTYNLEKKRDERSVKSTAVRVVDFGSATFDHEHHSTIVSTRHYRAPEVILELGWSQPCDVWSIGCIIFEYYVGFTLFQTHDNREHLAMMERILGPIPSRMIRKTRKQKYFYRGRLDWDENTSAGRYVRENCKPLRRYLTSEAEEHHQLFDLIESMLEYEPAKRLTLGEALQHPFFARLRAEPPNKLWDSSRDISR

CN1CCN(c2ccc(OC(F)(F)F)c(Nc3ncc4c(n3)-c3c(c(C(N)=O)nn3CCO)CC4)c2)CC1 [ONVANSERTIB]
IC50 [1]: > 10000 nM
IC50 [2]: > 10000 nM
IC50 [3]: > 10000 nM
Activity [4]: 83%
Activity [5]: 52%
Activity [6]: 114%
Activity [7]: 96%
Activity (Activated CDC42 kinase 1): 89%
Activity [8]: 133%
Activity [9]: 87%
Activity [10]: 85%
Activity [11]: 89%
IC50 (SH-SY5Y): 30 nM
IC50 (SK-BR-3): 35 nM
IC50 (MDA-MB-453): 90 nM
IC50 (HCC1419): 42 nM
IC50 (SW-620): 37 nM
IC50 (TK-10): 1210 nM
IC50 (NCI-H322M): 183 nM
IC50 (NCI-H838): 119 nM
IC50 (SK-MEL-28): 78 nM
IC50 (CCRF-CEM): 55 nM
IC50 (RS4-11): 43 nM
IC50 (KMS-11): 46 nM
Vd [12]: 1.7 L/kg
Vd [13]: 9.5 L/kg
F [14]: 100%
F [15]: 35%
Activity (NHDF): Toxic
TGI (COLO 205): Active
